In experiment [1] the target is T1, GABA-A receptor; alpha-3/beta-3/gamma-2 (Homo sapiens, UniProt P18507+P28472+P34903).
T1 sequence (P18507 whole entry): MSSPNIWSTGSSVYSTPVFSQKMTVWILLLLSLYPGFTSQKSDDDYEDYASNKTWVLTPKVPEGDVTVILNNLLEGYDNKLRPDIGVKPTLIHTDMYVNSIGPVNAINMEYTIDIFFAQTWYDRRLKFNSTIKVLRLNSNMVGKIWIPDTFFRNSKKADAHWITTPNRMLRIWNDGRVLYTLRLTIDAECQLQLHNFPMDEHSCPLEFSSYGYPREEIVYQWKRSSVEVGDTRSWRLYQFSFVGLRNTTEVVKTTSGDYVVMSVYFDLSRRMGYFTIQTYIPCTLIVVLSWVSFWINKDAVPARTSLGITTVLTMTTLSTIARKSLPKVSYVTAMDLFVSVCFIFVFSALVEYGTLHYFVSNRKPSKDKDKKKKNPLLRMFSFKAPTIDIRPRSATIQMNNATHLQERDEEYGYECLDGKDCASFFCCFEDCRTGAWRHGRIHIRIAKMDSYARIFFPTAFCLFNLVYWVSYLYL
T1 sequence (P28472 whole entry): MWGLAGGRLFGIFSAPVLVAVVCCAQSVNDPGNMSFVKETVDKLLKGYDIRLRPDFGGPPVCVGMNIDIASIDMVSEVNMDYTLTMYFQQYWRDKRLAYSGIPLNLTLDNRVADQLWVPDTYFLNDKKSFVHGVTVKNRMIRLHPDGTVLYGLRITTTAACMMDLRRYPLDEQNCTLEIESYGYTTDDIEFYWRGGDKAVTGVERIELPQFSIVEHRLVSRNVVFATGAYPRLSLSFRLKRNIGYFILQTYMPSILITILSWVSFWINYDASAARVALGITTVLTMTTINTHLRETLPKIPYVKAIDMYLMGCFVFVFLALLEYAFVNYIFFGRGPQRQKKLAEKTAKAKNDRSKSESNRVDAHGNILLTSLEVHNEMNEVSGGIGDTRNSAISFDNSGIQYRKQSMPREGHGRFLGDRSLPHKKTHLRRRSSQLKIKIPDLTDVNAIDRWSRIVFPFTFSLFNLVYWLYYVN
T1 sequence (P34903 whole entry): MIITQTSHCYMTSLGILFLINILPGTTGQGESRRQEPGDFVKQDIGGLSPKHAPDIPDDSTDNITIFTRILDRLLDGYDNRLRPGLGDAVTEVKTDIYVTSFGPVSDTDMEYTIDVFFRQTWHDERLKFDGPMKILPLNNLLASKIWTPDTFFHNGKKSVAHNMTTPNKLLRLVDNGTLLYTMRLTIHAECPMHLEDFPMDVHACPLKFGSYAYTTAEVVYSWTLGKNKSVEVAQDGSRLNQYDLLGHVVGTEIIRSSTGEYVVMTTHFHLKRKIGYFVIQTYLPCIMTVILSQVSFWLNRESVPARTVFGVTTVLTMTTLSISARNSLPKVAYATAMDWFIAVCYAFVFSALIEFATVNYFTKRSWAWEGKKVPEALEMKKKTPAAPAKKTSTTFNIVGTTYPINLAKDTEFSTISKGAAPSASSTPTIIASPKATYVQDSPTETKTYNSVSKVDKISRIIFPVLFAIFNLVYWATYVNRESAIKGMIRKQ
Description: Displacement of [3H]-Ro- 15-1788 binding from human recombinant Gamma-aminobutyric acid A receptor alpha-3-beta-3-gamma-2 expressed in mouse fibroblast L(tk-) cells (30 min at 24 degrees C, pH 7.4). In kind it is cell-based. The method, boiled down: (§1)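 Membranes from L(tk-) cells stably expressing human α1, α3 or α5 β3γ2 in 50 mM Tris pH 7.4. [3H]Ro15-1788 at 1.8 nM final, 30 min at 24 °C. Nonspecific binding set with 10 µM flunitrazepam, total binding in 0.1% DMSO. Filtration, scintillation counting. Ki is mean ± SEM of ≥3 independent determinations.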

The target of experiment [2] is T2, GABA-A receptor; alpha-1/beta-3/gamma-2 (Homo sapiens, UniProt P14867+P18507+P28472).
T2 sequence (P14867 whole entry): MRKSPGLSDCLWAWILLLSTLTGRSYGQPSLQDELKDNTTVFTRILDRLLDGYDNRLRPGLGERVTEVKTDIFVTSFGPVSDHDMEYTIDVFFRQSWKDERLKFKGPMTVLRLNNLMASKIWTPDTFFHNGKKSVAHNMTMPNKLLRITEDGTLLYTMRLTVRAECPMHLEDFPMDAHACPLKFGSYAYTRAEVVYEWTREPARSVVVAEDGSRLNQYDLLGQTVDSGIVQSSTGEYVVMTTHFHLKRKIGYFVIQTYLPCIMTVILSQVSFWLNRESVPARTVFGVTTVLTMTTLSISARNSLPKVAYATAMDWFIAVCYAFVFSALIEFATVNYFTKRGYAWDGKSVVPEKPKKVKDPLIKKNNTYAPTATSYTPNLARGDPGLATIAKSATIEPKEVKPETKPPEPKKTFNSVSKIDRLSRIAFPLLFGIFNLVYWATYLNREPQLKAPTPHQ
T2 sequence (P18507 whole entry): T1 sequence (P18507 whole entry)
T2 sequence (P28472 whole entry): T1 sequence (P28472 whole entry)
Nature of the experiment: Displacement of [3H]-Ro- 15-1788 binding from human recombinant Gamma-aminobutyric acid A receptor alpha-1-beta-3-gamma-2 expressed in mouse fibroblast L(tk-) cells (30 min at 24 degrees C, pH 7.4). In kind it is cell-based. The method, boiled down: as §1

Experiment [3] deals with T3, GABA-A receptor; alpha-5/beta-3/gamma-2 (Homo sapiens, UniProt P18507+P28472+P31644).
T3 sequence (P18507 whole entry): T1 sequence (P18507 whole entry)
T3 sequence (P28472 whole entry): T1 sequence (P28472 whole entry)
T3 sequence (P31644 whole entry): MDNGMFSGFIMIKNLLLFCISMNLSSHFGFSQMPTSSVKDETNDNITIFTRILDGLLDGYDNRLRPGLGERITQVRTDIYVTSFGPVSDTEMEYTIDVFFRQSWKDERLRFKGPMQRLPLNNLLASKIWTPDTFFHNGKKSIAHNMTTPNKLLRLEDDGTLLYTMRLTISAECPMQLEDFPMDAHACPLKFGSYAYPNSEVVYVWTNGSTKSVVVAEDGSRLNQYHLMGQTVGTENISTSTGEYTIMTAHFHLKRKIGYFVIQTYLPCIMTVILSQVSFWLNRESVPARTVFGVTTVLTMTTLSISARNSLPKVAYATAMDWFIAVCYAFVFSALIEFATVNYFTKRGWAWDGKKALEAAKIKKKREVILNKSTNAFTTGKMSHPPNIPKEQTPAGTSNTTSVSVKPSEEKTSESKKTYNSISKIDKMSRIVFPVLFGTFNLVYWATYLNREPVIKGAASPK
Description: Displacement of [3H]-Ro- 15-1788 binding from human recombinant Gamma-aminobutyric acid A receptor alpha-5-beta-3-gamma-2 expressed in mouse fibroblast L(tk-) cells (30 min at 24 degrees C, pH 7.4). The class given is cell-based. Put shortly:
as §1

Experiment [4] has as its target GABA-A receptor; alpha-3/beta-3/gamma-2 (Homo sapiens) (UniProt P18507+P28472+P34903). Nature of the experiment: Efficacy at GABAA alpha-3-beta-3-gamma-2 receptor expressed in mouse fibroblast L(tk-) cells measured at 300 nM derived from at least three plates/day screened over a minimum of 2 days. In kind it is functional, cell-based. Put shortly: (§2)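 FRET membrane-potential (VIPR) assay in L(tk-) cells with receptor expression induced 24 h by 1 µM dexamethasone. Dye-loaded 30 min in low-Cl- HEPES buffer pH 7.4: 4 µM CC2-DMPE, 1 µM DiSBAC2(3), 0.5 mM tartrazine. Basal read 8 s, compound at 300 nM, half-maximal GABA 22 s later, 1 Hz reads. Background-subtracted 460/580 nm ratio, normalized to DMCM as -100%.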

Experiment [5] deals with GABA-A receptor; alpha-5/beta-3/gamma-2 (Homo sapiens) (UniProt P18507+P28472+P31644). Description: Efficacy at GABAA alpha-5-beta-3-gamma-2 receptor expressed in mouse fibroblast L(tk-) cells measured at 300 nM derived from at least three plates/day screened over a minimum of 2 days. The class given is functional, cell-based. Put shortly: as §2

pKi: −log10 of the molar value. Bounds are passed on as bounds.

In the case of `N#Cc1cccc(-c2cc(-c3ccccc3)cnn2)c1`, the pKi in experiment [1], in experiment [2] and in experiment [3] was less than 6.18 each time.

With `N#Cc1ccccc1-c1cnnc(-c2ccccc2)c1`, the figures for the pKi in experiment [1] and in experiment [3] were 6.36 and 6.49, respectively.

Take `N#Cc1cccc(-c2cnnc(OCc3ccccc3)c2)c1`: the negative logarithm of the Ki (pKi) in experiment [1] was 7.22; in experiment [3] it was 7.77. This compound returned an Efficacy in experiment [4] of 60.

For the compound `N#Cc1cccc(-c2cnnc(NCc3ccccc3)c2)c1`, the figures for the Efficacy in experiment [5] and in experiment [4] were 17 and 59, respectively. Besides, the results for the negative logarithm of the Ki (pKi) in experiment [1] and in experiment [3] were 7.82 and 8.21, respectively.

As for `N#Cc1ccc(-c2cnnc(-c3ccccc3)c2)cc1`, the Efficacy in experiment [5] turned out to be 45; in experiment [4] it was 49. Further, the pKi was 7.09 in experiment [1], 7.57 in experiment [2] and 7.25 in experiment [3].

Take `c1ccc(-c2cc(-c3cccc(-n4cnnc4)c3)cnn2)cc1`: the Efficacy in experiment [5] was -31; in experiment [4], 13. For the same compound, the pKi was 7.39 in experiment [1] and 7.92 in experiment [3].

As to `CCOc1cc(-c2cccc(C#N)c2)cnn1`, the Efficacy was -9 in experiment [5] and 19 in experiment [4]. The figures for the pKi in experiment [1] and in experiment [3] were 7.14 and 7.44, respectively.

Regarding `CC(C)Nc1cc(-c2cccc(Br)c2)cnn1`, the Efficacy in experiment [5] was determined as 14; in experiment [4] it was 25. Moreover, the negative logarithm of the Ki (pKi) in experiment [1] is 7.66; in experiment [2], 8.14; in experiment [3], 8.14.

Consider `CCOc1cc(-c2cccc(Br)c2)cnn1`, for which the Efficacy in experiment [5] amounted to 4; in experiment [4], 39. Further, the values for the pKi in experiment [1], in experiment [2] and in experiment [3] were 7.72, 8.07 and 8.24, respectively.

Consider `Brc1cccc(-c2cnnc(NCc3ccccc3)c2)c1`, for which the values for the Efficacy in experiment [5] and in experiment [4] were 14 and 66, respectively. Moreover, the negative-log Ki (pKi) in experiment [1] was 7.29; in experiment [3], 7.72.

In the case of `c1ccc(-c2cc(-c3ccnc(-c4ccncc4)n3)cnn2)cc1`, the Efficacy was -62 in experiment [5] and -49 in experiment [4]. For the same compound, the pKi in experiment [1] was 8.51; in experiment [2] it was 8.89; in experiment [3], 8.80.

Regarding `N#Cc1cccc(-c2cnnc(-c3ccccc3F)c2)c1`, the Efficacy was -31 in experiment [5] and -17 in experiment [4]. In addition, the values for the negative logarithm of the Ki (pKi) in experiment [1] and in experiment [3] were 8.10 and 8.47, respectively.

Turning to `c1ccc(-c2cnnc(-c3ccccc3)c2)cc1`, the Efficacy in experiment [5] was -14; in experiment [4], -20. The figures for the negative-log Ki (pKi) in experiment [1], in experiment [2] and in experiment [3] were 7.35, 7.44 and 7.54, respectively.

With `CN(C)c1cc(-c2cccc(Br)c2)cnn1`, the Efficacy in experiment [5] was -62; in experiment [4], -49. In addition, the values for the pKi in experiment [1], in experiment [2] and in experiment [3] were 6.92, 7.26 and 7.29, respectively.

In the case of `CC(C)Oc1cccc(-c2cnnc(-c3ccccc3)c2)c1`, the figures for the Efficacy in experiment [5] and in experiment [4] were 18 and 22, respectively. For the same compound, the pKi was 7.57 in experiment [1], 7.92 in experiment [2] and 8.08 in experiment [3].

In turn, `N#Cc1cccc(-c2cnnc(-c3ccc(F)cc3F)c2)c1` showed an Efficacy in experiment [5] of -57. In addition, the results for the pKi in experiment [1] and in experiment [3] were 7.64 and 7.77, respectively.

As for `N#Cc1cccc(-c2cnnc(-c3cccc(F)c3)c2)c1`, the Efficacy turned out to be 0 in experiment [5] and 3.6 in experiment [4]. The pKi in experiment [1] is 8.14; in experiment [3], 8.40.

On to `CCNc1cc(-c2cccc(Br)c2)cnn1`, for which the Efficacy in experiment [5] is -12; in experiment [4], 2. Moreover, the values for the pKi in experiment [1], in experiment [2] and in experiment [3] were 8.14, 8.46 and 8.42, respectively.

Take `COC(=O)c1sccc1-c1cnnc(-c2ccccc2)c1`: the Efficacy was -39 in experiment [5] and -44 in experiment [4]. In addition, the negative-log Ki (pKi) is 7.35 in experiment [1], 7.06 in experiment [2] and 7.92 in experiment [3].

For the compound `CNc1cc(-c2cccc(Br)c2)cnn1`, the Efficacy in experiment [5] is -26; in experiment [4], 3. Also, the values for the negative-log Ki (pKi) in experiment [1], in experiment [2] and in experiment [3] were 6.95, 7.31 and 7.57, respectively.

For `Brc1cccc(-c2cnnc(OCc3ccccc3)c2)c1`, the pKi in experiment [1] was 6.52; in experiment [3], 7.20. The Efficacy in experiment [4] was 32.

Consider `CCNc1cc(-c2cccc(C#N)c2)cnn1`, for which the results for the Efficacy in experiment [5] and in experiment [4] were -29 and 8, respectively. Besides, the pKi in experiment [1] is 7.10; in experiment [3], 7.48.

In the case of `N#Cc1cccc(-c2cnnc(-c3ccc(F)cc3)c2)c1`, the negative-log Ki (pKi) in experiment [1] is 7.59; in experiment [3], 7.85.

Take `COC(=O)c1cccc(-c2cnnc(-c3ccccc3)c2)c1`: the Efficacy in experiment [5] was -48; in experiment [4] it was -7. Moreover, the negative-log Ki (pKi) was 7.54 in experiment [1] and 7.96 in experiment [3].

In the case of `COc1cc(-c2cccc(Br)c2)cnn1`, the figures for the Efficacy in experiment [5] and in experiment [4] were -18 and 42, respectively. Moreover, the pKi is 6.69 in experiment [1] and 7.27 in experiment [3].

Values taken from ChEMBL document CHEMBL1141088, “A new pyridazine series of GABAA alpha5 ligands” (J Med Chem, 2005).
